Results taken from ChEMBL document CHEMBL1932983, “Towards a stable noeuromycin analog with a D-manno configuration: synthesis and glycosidase inhibition of D-manno-like tri- and tetrahydroxylated azepanes” (Bioorg Med Chem, 2012).
The source made the active and inactive calls. No cut-off for these calls is given here.

Tests used:
[1] = biological target: Probable alpha-glucosidase Os06g0675700 (Oryza sativa Japonica Group, UniProt Q653V7); test: Inhibition of rice alpha-glucosidase
[2] = biological target: T1, Lysosomal alpha-mannosidase (Bos taurus) (UniProt Q29451); test: Inhibition of lysosomal alpha-mannosidase in MDBK cells assessed as Man5-8GlcNAc2FOS formation at 1 mM after 24 hrs by HPLC analysis; type: cell-based
T1 sequence (whole entry): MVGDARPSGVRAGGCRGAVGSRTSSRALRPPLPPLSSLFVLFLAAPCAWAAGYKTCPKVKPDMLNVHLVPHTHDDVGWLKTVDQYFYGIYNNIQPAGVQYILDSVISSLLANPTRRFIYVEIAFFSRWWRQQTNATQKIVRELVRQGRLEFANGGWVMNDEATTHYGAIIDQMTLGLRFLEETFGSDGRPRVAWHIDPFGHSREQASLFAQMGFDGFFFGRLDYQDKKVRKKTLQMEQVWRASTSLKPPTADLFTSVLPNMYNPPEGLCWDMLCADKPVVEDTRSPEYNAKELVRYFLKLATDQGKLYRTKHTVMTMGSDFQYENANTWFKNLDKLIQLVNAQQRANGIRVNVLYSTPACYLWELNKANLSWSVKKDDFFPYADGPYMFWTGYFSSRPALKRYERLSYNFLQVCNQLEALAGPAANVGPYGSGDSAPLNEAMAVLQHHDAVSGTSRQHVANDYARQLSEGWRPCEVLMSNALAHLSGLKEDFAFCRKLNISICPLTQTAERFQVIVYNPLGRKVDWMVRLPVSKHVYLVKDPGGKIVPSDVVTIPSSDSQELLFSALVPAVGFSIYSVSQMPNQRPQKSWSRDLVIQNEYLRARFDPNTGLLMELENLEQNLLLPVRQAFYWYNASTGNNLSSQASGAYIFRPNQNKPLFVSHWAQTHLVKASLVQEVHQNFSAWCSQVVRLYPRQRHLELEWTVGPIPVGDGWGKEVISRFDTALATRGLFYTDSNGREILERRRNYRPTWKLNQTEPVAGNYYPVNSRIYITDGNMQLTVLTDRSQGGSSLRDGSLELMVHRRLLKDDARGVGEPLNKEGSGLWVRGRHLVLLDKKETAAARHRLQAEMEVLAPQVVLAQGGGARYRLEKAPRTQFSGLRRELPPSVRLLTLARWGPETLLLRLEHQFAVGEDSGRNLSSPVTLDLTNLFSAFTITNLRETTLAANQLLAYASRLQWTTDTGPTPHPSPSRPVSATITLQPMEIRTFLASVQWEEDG
Method in brief: (§1)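 MDBK cells were treated with azepanes alongside untreated cells and a swainsonine control (1 mM, 24 h). Free oligosaccharides (FOS) were labelled with 2-AA and profiled by fluorescence HPLC. Mannosylated species were compared: Man3GlcNAc2 and Man5-8GlcNAc2 indicate lysosomal activity, and Man5GlcNAc1 indicates cytosolic mannosidase activity.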

[3] = tested on: MDBK; test: Inhibition of cytosolic alpha-mannosidase in MDBK cells assessed as Man5GlcNAc1 formation at 1 mM after 24 hrs by HPLC analysis; type: cell-based; settings: Bos taurus; method in brief: as §1
[4] = tested on: Penicillium decumbens; test: Inhibition of Penicillium decumbens alpha-L-rhamnosidase at 1000 uM
Method in brief: (§2)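 Commercial glycosidases were tested with a single inhibitor level of 1000 μM, and percent inhibition was recorded. "NI" means less than 50% inhibition at that concentration.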

[5] = tested on: Prunus dulcis; test: Inhibition of almond beta-glucosidase at 1000 uM; method in brief: as §2
[6] = biological target: Oligo-1,6-glucosidase IMA1 (Saccharomyces cerevisiae S288c) (UniProt P53051); test: Inhibition of yeast alpha-glucosidase at 1000 uM; method in brief: as §2
[7] = tested on: Helix pomatia; test: Inhibition of snail beta-mannosidase at 1000 uM; method in brief: as §2
[8] = biological target: T2, Uncharacterized protein (Sus scrofa) (UniProt I3LIR5); test: Inhibition of pig kidney trehalase at 1000 uM; method in brief: as §2
T2 sequence (whole entry): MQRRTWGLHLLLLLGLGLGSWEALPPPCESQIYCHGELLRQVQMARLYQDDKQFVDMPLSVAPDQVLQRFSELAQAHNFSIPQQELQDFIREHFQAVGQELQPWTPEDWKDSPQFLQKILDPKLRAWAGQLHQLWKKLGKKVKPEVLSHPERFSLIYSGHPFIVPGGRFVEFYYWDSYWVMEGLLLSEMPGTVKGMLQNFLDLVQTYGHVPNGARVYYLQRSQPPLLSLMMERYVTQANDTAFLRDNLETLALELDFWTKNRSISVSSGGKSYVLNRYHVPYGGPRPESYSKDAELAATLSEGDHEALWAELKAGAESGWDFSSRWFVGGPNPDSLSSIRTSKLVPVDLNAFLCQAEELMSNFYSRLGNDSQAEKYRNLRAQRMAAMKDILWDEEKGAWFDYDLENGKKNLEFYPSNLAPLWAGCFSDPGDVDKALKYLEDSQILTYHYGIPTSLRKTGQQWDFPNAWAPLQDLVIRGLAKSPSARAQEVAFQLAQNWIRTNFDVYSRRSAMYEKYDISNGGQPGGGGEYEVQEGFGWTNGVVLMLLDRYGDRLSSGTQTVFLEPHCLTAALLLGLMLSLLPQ

[9] = tested on: Coffea; test: Inhibition of coffee beans alpha-galactosidase at 1000 uM; method in brief: as §2
[10] = biological target: T3, Beta-galactosidase (Bos taurus, UniProt Q58D55); test: Inhibition of bovine liver beta-galactosidase
T3 sequence (Q58D55 whole entry): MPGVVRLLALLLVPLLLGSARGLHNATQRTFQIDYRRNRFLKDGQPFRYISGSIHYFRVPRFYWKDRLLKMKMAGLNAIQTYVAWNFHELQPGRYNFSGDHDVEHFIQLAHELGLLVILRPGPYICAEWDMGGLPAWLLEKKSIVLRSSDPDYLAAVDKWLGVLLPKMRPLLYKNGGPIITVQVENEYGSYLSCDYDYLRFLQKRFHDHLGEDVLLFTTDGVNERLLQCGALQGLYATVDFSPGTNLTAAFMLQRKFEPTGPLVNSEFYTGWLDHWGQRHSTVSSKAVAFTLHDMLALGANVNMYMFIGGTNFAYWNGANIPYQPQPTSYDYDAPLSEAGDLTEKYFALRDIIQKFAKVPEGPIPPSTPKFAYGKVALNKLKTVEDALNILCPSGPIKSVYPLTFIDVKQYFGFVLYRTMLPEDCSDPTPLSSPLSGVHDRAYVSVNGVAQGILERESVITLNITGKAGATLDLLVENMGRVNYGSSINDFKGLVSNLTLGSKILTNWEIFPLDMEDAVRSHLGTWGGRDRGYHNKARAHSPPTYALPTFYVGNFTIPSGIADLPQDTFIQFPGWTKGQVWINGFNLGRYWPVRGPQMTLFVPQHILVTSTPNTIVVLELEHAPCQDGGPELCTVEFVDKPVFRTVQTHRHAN

[11] = tested on: Aspergillus niger; test: Inhibition of Aspergillus niger amyloglucosidase at 1000 uM; method in brief: as §2
[12] = Inhibition of jack beans alpha-mannosidase; set-up: species or system Canavalia ensiformis
[13] = biological target: T4, Glucosylceramidase (Bos taurus) (UniProt Q2KHZ8); test: Inhibition of bovine liver beta-glucosidase at 1000 uM; method in brief: as §2
T4 sequence (whole entry): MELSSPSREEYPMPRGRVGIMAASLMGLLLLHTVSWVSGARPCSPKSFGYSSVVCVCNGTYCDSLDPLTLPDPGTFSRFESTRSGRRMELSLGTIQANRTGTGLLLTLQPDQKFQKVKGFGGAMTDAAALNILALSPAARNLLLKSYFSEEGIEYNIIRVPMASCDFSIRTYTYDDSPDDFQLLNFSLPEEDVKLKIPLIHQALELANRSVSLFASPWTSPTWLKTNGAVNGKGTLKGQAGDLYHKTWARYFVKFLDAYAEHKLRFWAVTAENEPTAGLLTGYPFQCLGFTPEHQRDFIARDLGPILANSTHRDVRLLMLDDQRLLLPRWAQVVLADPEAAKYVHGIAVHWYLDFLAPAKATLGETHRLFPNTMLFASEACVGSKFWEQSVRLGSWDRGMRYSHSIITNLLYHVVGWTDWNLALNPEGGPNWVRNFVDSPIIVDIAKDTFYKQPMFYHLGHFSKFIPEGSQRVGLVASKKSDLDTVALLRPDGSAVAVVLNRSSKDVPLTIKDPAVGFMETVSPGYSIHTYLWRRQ

[14] = biological target: T5, Beta-glucuronidase (Bos taurus) (UniProt A3KMY8); test: Inhibition of bovine liver beta glucuronidase at 1000 uM; method in brief: as §2
T5 sequence (whole entry): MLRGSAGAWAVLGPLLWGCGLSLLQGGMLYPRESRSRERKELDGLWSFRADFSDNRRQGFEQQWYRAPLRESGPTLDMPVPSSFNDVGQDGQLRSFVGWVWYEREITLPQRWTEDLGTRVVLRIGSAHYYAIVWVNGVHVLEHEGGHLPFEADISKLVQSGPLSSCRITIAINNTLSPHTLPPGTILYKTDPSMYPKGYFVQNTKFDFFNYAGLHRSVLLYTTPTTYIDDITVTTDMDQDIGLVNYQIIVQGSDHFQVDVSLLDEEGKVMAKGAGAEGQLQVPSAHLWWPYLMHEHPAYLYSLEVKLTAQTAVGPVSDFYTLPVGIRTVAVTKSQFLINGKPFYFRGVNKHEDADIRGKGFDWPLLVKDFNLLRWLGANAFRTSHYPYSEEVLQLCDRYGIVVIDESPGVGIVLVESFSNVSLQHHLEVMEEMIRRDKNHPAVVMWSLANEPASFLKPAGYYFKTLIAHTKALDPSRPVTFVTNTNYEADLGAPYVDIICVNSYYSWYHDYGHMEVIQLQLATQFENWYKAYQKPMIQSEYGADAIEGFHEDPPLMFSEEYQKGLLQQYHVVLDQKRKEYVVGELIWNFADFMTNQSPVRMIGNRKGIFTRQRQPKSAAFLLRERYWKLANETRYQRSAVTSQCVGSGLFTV

[15] = biological target: T6, Tissue alpha-L-fucosidase (Bos taurus, UniProt Q2KIM0); test: Inhibition of bovine kidney alpha-L-fucosidase
T6 sequence (Q2KIM0 whole entry): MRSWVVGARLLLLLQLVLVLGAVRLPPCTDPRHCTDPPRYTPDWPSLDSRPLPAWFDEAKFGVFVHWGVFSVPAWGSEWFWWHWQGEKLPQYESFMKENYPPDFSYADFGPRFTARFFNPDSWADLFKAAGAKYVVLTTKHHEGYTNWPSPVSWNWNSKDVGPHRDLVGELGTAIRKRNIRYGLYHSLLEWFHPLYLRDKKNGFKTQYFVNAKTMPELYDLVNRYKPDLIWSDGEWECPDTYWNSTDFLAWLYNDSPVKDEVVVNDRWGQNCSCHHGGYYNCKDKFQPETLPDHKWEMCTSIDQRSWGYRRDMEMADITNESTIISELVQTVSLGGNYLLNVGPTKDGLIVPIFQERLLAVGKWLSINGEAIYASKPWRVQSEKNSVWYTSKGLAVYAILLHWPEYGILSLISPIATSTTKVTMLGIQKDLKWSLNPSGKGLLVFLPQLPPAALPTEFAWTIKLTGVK

[16] = biological target: T7, Tissue alpha-L-fucosidase (Bos taurus) (UniProt Q2KIM0); test: Inhibition of bovine kidney alpha-L-fucosidase at 1000 uM; method in brief: as §2
T7 sequence (whole entry): T6 sequence (Q2KIM0 whole entry)

[17] = biological target: Probable alpha-glucosidase Os06g0675700 (Oryza sativa Japonica Group) (UniProt Q653V7); test: Inhibition of rice alpha-glucosidase at 1000 uM; method in brief: as §2
[18] = tested on: Canavalia ensiformis; test: Inhibition of jack beans alpha-mannosidase at 1000 uM; method in brief: as §2
[19] = biological target: T8, Beta-glucuronidase (Bos taurus, UniProt A3KMY8); test: Inhibition of bovine liver beta glucuronidase
T8 sequence (A3KMY8 whole entry): T5 sequence (whole entry)

[20] = Inhibition of almond beta-glucosidase; set-up: species or system Prunus dulcis
[21] = biological target: Oligo-1,6-glucosidase IMA1 (Saccharomyces cerevisiae S288c, UniProt P53051); test: Inhibition of yeast alpha-glucosidase
[22] = Inhibition of coffee beans alpha-galactosidase; set-up: species or system Coffea
[23] = biological target: T1, Lysosomal alpha-mannosidase (Bos taurus); test: Inhibition of lysosomal alpha-mannosidase in MDBK cells assessed as Man5-8GlcNAc2FOS formation at 0.1 to 1 mM after 24 hrs by HPLC analysis; type: cell-based; method in brief: as §1

Oligo-1,6-glucosidase IMA1 (Saccharomyces cerevisiae S288c), sequence (P53051 whole entry): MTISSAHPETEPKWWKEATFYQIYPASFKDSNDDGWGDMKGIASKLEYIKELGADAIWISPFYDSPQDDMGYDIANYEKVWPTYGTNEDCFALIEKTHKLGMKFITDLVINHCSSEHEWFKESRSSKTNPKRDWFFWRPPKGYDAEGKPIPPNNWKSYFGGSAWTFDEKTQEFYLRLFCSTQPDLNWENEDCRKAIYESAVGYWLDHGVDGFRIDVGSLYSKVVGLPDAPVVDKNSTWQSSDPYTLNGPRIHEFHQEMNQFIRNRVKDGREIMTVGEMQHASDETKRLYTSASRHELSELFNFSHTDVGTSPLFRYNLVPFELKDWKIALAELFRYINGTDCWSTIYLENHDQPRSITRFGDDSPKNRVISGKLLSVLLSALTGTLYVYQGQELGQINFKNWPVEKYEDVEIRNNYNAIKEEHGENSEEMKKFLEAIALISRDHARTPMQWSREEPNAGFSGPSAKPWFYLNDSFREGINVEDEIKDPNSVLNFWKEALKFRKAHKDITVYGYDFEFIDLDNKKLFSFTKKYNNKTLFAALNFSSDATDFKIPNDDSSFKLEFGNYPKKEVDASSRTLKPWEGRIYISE
Probable alpha-glucosidase Os06g0675700 (Oryza sativa Japonica Group), sequence (Q653V7 whole entry): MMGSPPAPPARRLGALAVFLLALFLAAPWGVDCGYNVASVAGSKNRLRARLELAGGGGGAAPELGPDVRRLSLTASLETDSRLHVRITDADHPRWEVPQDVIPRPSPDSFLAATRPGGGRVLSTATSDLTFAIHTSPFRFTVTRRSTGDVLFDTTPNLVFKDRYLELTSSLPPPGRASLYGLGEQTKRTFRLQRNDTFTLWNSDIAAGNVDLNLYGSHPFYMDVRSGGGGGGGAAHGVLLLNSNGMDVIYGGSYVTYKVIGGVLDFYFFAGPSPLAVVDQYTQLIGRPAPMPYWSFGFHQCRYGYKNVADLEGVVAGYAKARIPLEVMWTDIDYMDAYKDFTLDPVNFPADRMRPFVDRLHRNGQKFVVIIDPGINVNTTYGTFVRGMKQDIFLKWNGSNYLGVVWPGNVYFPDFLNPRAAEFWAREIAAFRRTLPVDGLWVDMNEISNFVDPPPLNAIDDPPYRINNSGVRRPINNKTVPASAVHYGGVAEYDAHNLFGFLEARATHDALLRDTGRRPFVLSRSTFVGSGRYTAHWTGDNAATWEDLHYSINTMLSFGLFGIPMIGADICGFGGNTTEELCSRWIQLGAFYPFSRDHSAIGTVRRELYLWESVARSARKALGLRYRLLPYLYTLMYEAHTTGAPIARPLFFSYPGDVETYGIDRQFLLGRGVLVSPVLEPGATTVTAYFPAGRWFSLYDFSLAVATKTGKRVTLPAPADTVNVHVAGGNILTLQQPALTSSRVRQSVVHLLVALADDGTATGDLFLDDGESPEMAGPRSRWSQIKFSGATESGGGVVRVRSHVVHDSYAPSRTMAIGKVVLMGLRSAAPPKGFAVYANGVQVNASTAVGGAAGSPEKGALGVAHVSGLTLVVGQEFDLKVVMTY
Probable alpha-glucosidase Os06g0675700, sequence (Q653V7 whole entry): as above
Oligo-1,6-glucosidase IMA1, sequence (P53051 whole entry): as the sequence (P53051 whole entry) above

C[C@H]1CNC[C@@H](O)[C@@H](O)[C@@H]1O
IC50 [1]: 226 µM
inhibition [2]: Active
inhibition [3]: Active
inhibition [4]: 6.8%
inhibition [5]: 29.4%
inhibition [6]: 0%
inhibition [7]: 4.3%
inhibition [8]: 22.2%
inhibition [9]: 37.6%
IC50 [10]: 876 µM
inhibition [11]: 0%
IC50 [12]: 335 µM
inhibition [13]: 49.2%
inhibition [14]: 0%
IC50 [15]: 181 µM

OC[C@H]1CNC[C@@H](O)[C@@H](O)[C@@H]1O
inhibition [16]: 15.8%
inhibition [2]: Active
inhibition [4]: 0.9%
inhibition [5]: 41.4%
inhibition [6]: 18.9%
inhibition [7]: 0%
inhibition [8]: 16.6%
inhibition [9]: 16.8%
IC50 [10]: 442 µM
inhibition [17]: 0%
inhibition [11]: 14.2%
inhibition [14]: 0%
inhibition [18]: 23%

OC[C@@H]1CNC[C@@H](O)[C@@H](O)[C@@H]1O
inhibition [16]: 25%
IC50 [19]: 594 µM
IC50 [20]: 157 µM
inhibition [4]: 1.5%
inhibition [7]: 0%
inhibition [8]: 17.2%
IC50 [10]: 420 µM
inhibition [17]: 14.7%
inhibition [11]: 0.3%
IC50 [12]: 812 µM
IC50 [21]: 71 µM
IC50 [22]: 65 µM
inhibition [23]: inactive

C[C@@H]1CNC[C@@H](O)[C@@H](O)[C@@H]1O
IC50 [1]: 12 µM
IC50 [19]: 139 µM
IC50 [20]: 14 µM
inhibition [4]: 20.6%
inhibition [6]: 37.8%
inhibition [7]: 0.4%
inhibition [8]: 39.9%
IC50 [10]: 198 µM
inhibition [11]: 6.9%
IC50 [12]: 101 µM
IC50 [22]: 14 µM
IC50 [15]: 64 µM
inhibition [23]: inactive
